In ChEMBL document CHEMBL4177625, “Ability of higenamine and related compounds to enhance glucose uptake in L6 cells” (Bioorg Med Chem, 2017):
Each block holds one compound with its values, some of them ahead of it. Calls of active or inactive are those of the source. The calls are words filed in the database; no cut-off is given here.

Columns and labels:
Type in all cases: functional
[1] = biological target: Beta-2 adrenergic receptor (Rattus norvegicus, UniProt P10608); assay: Agonist activity at beta2 adrenergic receptor in rat L6 cell lysate assessed as increase in intracellular 2-deoxyglucose uptake preincubated for 4 hrs followed by 2-deoxyglucose addition measured after 20 mins by fluorescence-based enzymatic assay relative to control
How it was run: (§1)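 L6 rat myoblasts (JCRB9081) were grown in DMEM with 10% FBS at 37°C under 10% CO2. At confluence they were differentiated in DMEM with 2% horse serum for 6–8 days. Cells were serum-starved, then exposed to sample in serum-free DMEM for 4 h, with 100 nM insulin as the positive control. They were rinsed in KRPH buffer pH 7.4 and given 1 mM 2-deoxyglucose for 20 min. After washing, cells were lysed in 0.05 M NaOH and lysate 2-deoxyglucose was quantified enzymatically by fluorescence.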

[2] = biological target: Beta-2 adrenergic receptor (Rattus norvegicus) (UniProt P10608); assay: Agonist activity at beta2 adrenergic receptor in rat L6 cell lysate assessed as increase in intracellular 2-deoxyglucose uptake at more than 5 uM preincubated for 4 hrs followed by 2-deoxyglucose measured after 20 mins by fluorescence-based enzymatic assay relative to control; how it was run: as §1
[3] = biological target: Beta-2 adrenergic receptor (Rattus norvegicus) (UniProt P10608); assay: Agonist activity at beta2 adrenergic receptor in rat L6 cell lysate assessed as increase in intracellular 2-deoxyglucose uptake at 10 to 100 uM preincubated for 4 hrs followed by 2-deoxyglucose measured after 20 mins by fluorescence-based enzymatic assay relative to control; how it was run: as §1
[4] = biological target: Beta-2 adrenergic receptor (Rattus norvegicus) (UniProt P10608); assay: Agonist activity at beta2 adrenergic receptor in rat L6 cell lysate assessed as increase in intracellular 2-deoxyglucose uptake at 0.5 to 100 uM preincubated for 4 hrs followed by 2-deoxyglucose measured after 20 mins by fluorescence-based enzymatic assay relative to control; how it was run: as §1
[5] = biological target: Beta-2 adrenergic receptor (Rattus norvegicus) (UniProt P10608); assay: Agonist activity at beta2 adrenergic receptor in rat L6 cell lysate assessed as increase in intracellular 2-deoxyglucose uptake at 0.1 to 100 uM preincubated for 4 hrs followed by 2-deoxyglucose measured after 20 mins by fluorescence-based enzymatic assay relative to higenamine
How it was run: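 Differentiated L6 rat myotubes (2% horse serum, 6–8 days post-confluence) serum-starved, then exposed to sample in serum-free DMEM for 4 h; insulin 100 nM as positive control. Rinsed with KRPH buffer (pH 7.4), given 1 mM 2-deoxyglucose for 20 min, washed thrice, lysed in 0.05 M NaOH; lysate 2-deoxyglucose measured enzymatically by fluorescence.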

[6] = biological target: Beta-2 adrenergic receptor (Rattus norvegicus) (UniProt P10608); assay: Agonist activity at beta2 adrenergic receptor in rat L6 cell lysate assessed as increase in intracellular 2-deoxyglucose uptake at 100 uM preincubated for 4 hrs followed by 2-deoxyglucose measured after 20 mins by fluorescence-based enzymatic assay relative to control; how it was run: as §1
[7] = biological target: Beta-2 adrenergic receptor (Rattus norvegicus) (UniProt P10608); assay: Agonist activity at beta2 adrenergic receptor in rat L6 cell lysate assessed as increase in intracellular 2-deoxyglucose uptake at 0.1 to 100 uM preincubated for 4 hrs followed by 2-deoxyglucose measured after 20 mins by fluorescence-based enzymatic assay relative to control; how it was run: as §1

Sequence of Beta-2 adrenergic receptor (Rattus norvegicus) (P10608 whole entry, looked up): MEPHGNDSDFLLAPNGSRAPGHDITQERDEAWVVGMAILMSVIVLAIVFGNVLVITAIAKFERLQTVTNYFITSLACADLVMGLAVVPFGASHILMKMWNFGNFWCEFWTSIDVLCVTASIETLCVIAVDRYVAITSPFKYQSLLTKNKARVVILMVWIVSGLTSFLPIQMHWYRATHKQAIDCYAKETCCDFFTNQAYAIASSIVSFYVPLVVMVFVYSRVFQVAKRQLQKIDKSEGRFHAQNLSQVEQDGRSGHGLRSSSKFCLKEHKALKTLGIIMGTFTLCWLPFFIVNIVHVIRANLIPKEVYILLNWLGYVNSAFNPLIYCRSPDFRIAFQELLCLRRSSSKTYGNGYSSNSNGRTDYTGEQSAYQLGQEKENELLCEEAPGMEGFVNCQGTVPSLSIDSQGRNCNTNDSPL
Sequence of Beta-2 adrenergic receptor (P10608 whole entry): as the sequence (P10608 whole entry, looked up) above

EC50 [1]: 4.5 µM
SMILES: Oc1ccc(C[C@H]2NCCc3cc(O)c(O)cc32)cc1 [(+)-HIGENAMINE]

EC50 [1]: 9 µM
SMILES: OC[C@H]1O[C@@H](Oc2ccc(C[C@H]3NCCc4cc(O)c(O)cc43)cc2)[C@H](O)[C@@H](O)[C@@H]1O

fold change (FC) [2]: > 2
Activity [3]: Active
SMILES: Oc1ccc(CC2NCCc3cc(O)c(O)cc32)cc1 (stereo unspecified)

SMILES: COc1cc2c(cc1O)C(Cc1ccc(O)cc1)NCC2 (stereo unspecified)
fold change (FC) [4]: 1.6
Activity [5]: 40%

fold change (FC) [6]: 1.2
Activity [4]: Active
SMILES: CN1CCc2cc(O)c(O)cc2C1Cc1ccc(O)cc1 (stereo unspecified)

fold change (FC) [6]: 1.2
Activity [4]: Active
SMILES: COc1cc2c(cc1O)CCNC2Cc1ccc(O)cc1 (stereo unspecified)

EC50 [1]: 0.6 µM
SMILES: Oc1ccc(C[C@@H]2NCCc3cc(O)c(O)cc32)cc1 [(-)-HIGENAMINE]

Activity [3]: Active
SMILES: CNC[C@H](O)c1ccc(O)c(O)c1

Activity [3]: Active
SMILES: NC[C@H](O)c1ccc(O)c(O)c1

Activity [7]: Active
SMILES: COc1ccc(CC2NCCc3cc(O)c(O)cc32)cc1 (stereo unspecified)

EC50 [1]: 1.3 µM
SMILES: OC[C@H]1O[C@@H](Oc2ccc(C[C@@H]3NCCc4cc(O)c(O)cc43)cc2)[C@H](O)[C@@H](O)[C@@H]1O

Activity [7]: Active
SMILES: COc1cc2c(cc1OC)C(Cc1ccc(O)cc1)NCC2 (stereo unspecified)
